According to ChEMBL document CHEMBL4261646, “Bisphosphonate Inhibitors of Mammalian Glycolytic Aldolase” (J Med Chem, 2018):
The source made the active and inactive calls. The calls are words filed in the database; no cut-off is given here.

Assays:
[1] = Competitive-inhibition of fructose-bisphosphate aldolase (unknown origin) using FBP as substrate and […] in presence of constant enzyme concentration by UV-Vis spectrophotometry dependent TIM/GDH coupled assay based double-reciprocal plot analysis; set-up: species or system Homo sapiens
Outline: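 Recombinant rabbit muscle aldolase at 0.01 μg/mL in TIM/GDH-coupled assay (NADH oxidation at 340 nm, 25 °C, Tris-acetate pH 7.5, 0.3 mM NADH).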

[2] = Inhibition of fructose-bisphosphate aldolase (unknown origin); set-up: species or system Homo sapiens
[3] = Inhibition of rabbit muscle fructose-bisphosphate aldolase using FBP as substrate and NADH by spectrophotometry based coupled enzyme assay; set-up: species or system Oryctolagus cuniculus
Outline: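 Recombinant rabbit muscle aldolase was expressed in E. coli. FBP cleavage was coupled to triose-phosphate isomerase/glycerol-3-phosphate dehydrogenase, and NADH oxidation was read at 340 nm at 25 °C. Buffer was 50 mM Tris-acetate pH 7.5 with 1 mM EDTA and 0.3 mM NADH. Reactions were started by adding enzyme. At least three independent assays.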

HeLa [4] = assay: Growth inhibition of human HeLa cells at 1 to 50 uM after 24 to 72 hrs by trypan blue exclusion assay; type: functional, cell-based
Outline: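 HeLa cells were seeded at 3 x 10^5 cells/plate and grown in DMEM at 37 °C/5% CO2 with filter-sterilized inhibitor for 24, 48 or 72 h. Cells were trypsinized (0.25%), pelleted and resuspended. Total cells were counted by Trypan blue exclusion on a hemocytometer. At least three independent experiments; Student's two-tailed t-test.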

[5] = Inhibition of fructose-bisphosphate aldolase (unknown origin) using FBP as substrate and NADH preincubated for 0 mins followed by substrate addition by UV-Vis spectrophotometry based TIM/GDH coupled assay; set-up: species or system Homo sapiens
Outline: (§1)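 Recombinant rabbit muscle aldolase was pre-incubated for the listed time with inhibitor at 0.01–20 μM, then assayed with 10 μM FBP. Cleavage was read by TIM/GDH coupling as NADH oxidation at 340 nm, 25 °C, in 50 mM Tris-acetate pH 7.5, 1 mM EDTA, 0.3 mM NADH. IC50 was taken from a 4-parameter fit; at least three independent assays.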

[6] = Inhibition of fructose-bisphosphate aldolase (unknown origin) using FBP as substrate and NADH preincubated for 10 mins followed by substrate addition by UV-Vis spectrophotometry based TIM/GDH coupled assay; set-up: species or system Homo sapiens; outline: as §1
[7] = Inhibition of fructose-bisphosphate aldolase (unknown origin) using FBP as substrate and NADH preincubated for 30 mins followed by substrate addition by UV-Vis spectrophotometry based TIM/GDH coupled assay; set-up: species or system Homo sapiens; outline: as §1
[8] = Inhibition of fructose-bisphosphate aldolase (unknown origin) using FBP as substrate and NADH preincubated for 90 mins followed by substrate addition by UV-Vis spectrophotometry based TIM/GDH coupled assay; set-up: species or system Homo sapiens; outline: as §1
[9] = Inhibition of fructose-bisphosphate aldolase (unknown origin) using FBP as substrate and NADH preincubated for 180 mins followed by substrate addition by UV-Vis spectrophotometry based TIM/GDH coupled assay; set-up: species or system Homo sapiens; outline: as §1
[10] = Slow binding inhibition of fructose-bisphosphate aldolase (unknown origin) assessed as dissociation constant using FBP as substrate and NADH by UV-Vis spectrophotometry dependent TIM/GDH coupled assay based Dixon plot analysis; set-up: species or system Homo sapiens
Outline: (§2)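 Recombinant rabbit muscle aldolase, TIM/GDH-coupled NADH oxidation at 340 nm, 25 °C, in Tris-acetate pH 7.5 buffer with 1 mM EDTA and 0.3 mM NADH. Progress curves were recorded with 20–200 μM FBP and 0.5–75 μM inhibitor. Slow-binding constants came from non-linear regression under the Morrison–Walsh model; at least three independent assays.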

[11] = Slow binding inhibition of fructose-bisphosphate aldolase (unknown origin) assessed as overall inhibition constant using FBP as substrate and NADH by UV-Vis spectrophotometry dependent TIM/GDH coupled assay based Dixon plot analysis; set-up: species or system Homo sapiens; outline: as §2
HeLa [12] = assay: Growth inhibition of human HeLa cells at 50 uM after 72 hrs by trypan blue exclusion assay relative to control; type: functional; conditions: read-out: GI
Outline: (§3)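 Cells seeded in DMEM (HeLa 3 x 10^5, HEK293 2 x 10^5 per plate) were kept at 37 °C, 5% CO2 with filter-sterilized compound for 24, 48 or 72 h. Cells were trypsinized and total counts made by Trypan blue exclusion on a hemocytometer. Student's two-tailed t-test; at least three independent experiments.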

HeLa [13] = assay: Growth inhibition of human HeLa cells at 10 uM after 72 hrs by trypan blue exclusion assay relative to control; type: functional; conditions: read-out: GI; outline: as §3
HEK293 = assay: Growth inhibition of HEK293 cells at 1 to 50 uM after 24 to 72 hrs by trypan blue exclusion assay; type: cell-based; conditions: human, hek293, 50 µM; outline: as §3
[14] = Slow binding inhibition of fructose-bisphosphate aldolase (unknown origin) assessed as dibasic species population adjusted dissociation constant using FBP as substrate and NADH by UV-Vis spectrophotometry dependent TIM/GDH coupled assay based Dixon plot analysis; set-up: species or system Homo sapiens; conditions: read-out: Ki(app)
[15] = Slow binding inhibition of fructose-bisphosphate aldolase (unknown origin) assessed as dibasic species population adjusted overall inhibition constant using FBP as substrate and NADH by UV-Vis spectrophotometry dependent TIM/GDH coupled assay based Dixon plot analysis; set-up: species or system Homo sapiens; conditions: read-out: Ki(app)
HeLa [16] = assay: Growth inhibition of human HeLa cells after 72 hrs by trypan blue exclusion assay relative to control; type: functional, cell-based; outline: as §3
HeLa [17] = assay: Growth inhibition of human HeLa cells assessed as transport efficiency corrected EC50 for after 72 hrs by trypan blue exclusion assay relative to control; type: functional, cell-based
[18] = (§4) Dual competitive-inhibition of fructose-bisphosphate aldolase (unknown origin) using FBP as substrate and […] in presence of constant enzyme concentration by UV-Vis spectrophotometry dependent TIM/GDH coupled assay based double-reciprocal plot analysis; set-up: species or system Homo sapiens
Outline: (§5)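 Recombinant rabbit muscle aldolase was expressed in E. coli BL21-SI. Cleavage of FBP was coupled to TIM/GDH, and NADH oxidation was followed at 340 nm at 25 °C. Buffer was 50 mM Tris-acetate pH 7.5 with 1 mM EDTA and 0.3 mM NADH. Initial rates were fitted to a two-site reversible linear competitive model. At least three independent assays.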

[19] = as §4, with “origin) assessed as inhibition constant for two competitive binding sites in enzyme active site” for “origin)”; set-up: species or system Homo sapiens; outline: as §5

O=P(O)(O)Oc1ccc2cc(OP(=O)(O)O)ccc2c1
Ki [1]: 280 nM
Ki [2]: 280 nM

O=C(COP(=O)(O)O)[C@@H](O)[C@@H](O)[C@H](O)COP(=O)(O)O
Ki [3]: 120000 nM

O=P(O)(O)Oc1ccc(C(P(=O)(O)O)P(=O)(O)O)cc1
Ki [1]: 42000 nM
growth inhibition (GI) (HeLa [4]): inactive

O=P([O-])([O-])Oc1ccc2cc(C(P(=O)([O-])[O-])P(=O)([O-])[O-])ccc2c1.[Li+].[Li+].[Li+].[Li+].[Li+].[Li+]
IC50 [5]: 670 nM
IC50 [6]: 170 nM
IC50 [7]: 130 nM
IC50 [8]: 60 nM
IC50 [9]: 68 nM
Ki [10]: 280 nM
Ki [11]: 38 nM
inhibition of growth at 50 µM (HeLa [12]): 50%
inhibition of growth at 10 µM (HeLa [13]): 30%
growth inhibition (GI) (HEK293): Non-Toxic
Ki [14]: 56 nM
Ki [15]: 7.6 nM
EC50 (HeLa [16]): 50000 nM
EC50 (HeLa [17]): 75 nM

O=P(O)(O)C(c1ccc2cc(O)ccc2c1)P(=O)(O)O
Ki [18]: 13000 nM
Ki [19]: 9000 nM
